Publication PMC6959537 (Bioorganic & medicinal chemistry, 2015)
“Also recorded” adds a separate entry of the source. Like-named read-outs stand apart in the source and are kept apart here.

Assays:
[1] = target: human TRPV1 (Homo sapiens, UniProt Q8NER1); experiment: hTRPV1 antagonism, inhibition of activation by capsaicin; format: cell-based
[2] = tested on: capsaicin-induced hypothermia; experiment: Inhibition of capsaicin-induced hypothermia after oral administration; parameters: species or system mouse; settings: in vivo
[3] = tested on: CCI-induced cold allodynia; experiment: CCI-induced cold allodynia; format: in vivo; settings: mouse, Bennett model, oral, 10 mg/kg
Method in brief: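 Mice with chronic constriction injury (Bennett model) received test compound orally. Cold allodynia was then scored and expressed as % maximal possible effect. Groups were n = 10, reported as mean ± SEM, and compared with vehicle (p < 0.05).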

[4] = tested on: body temperature; experiment: Body temperature study; format: in vivo, mouse; settings: at the given doses, oral
[5] = capsaicin 100 nM, FLIPR, hTRPV1 expressed in CHO cells

human TRPV1, sequence (Q8NER1 whole entry): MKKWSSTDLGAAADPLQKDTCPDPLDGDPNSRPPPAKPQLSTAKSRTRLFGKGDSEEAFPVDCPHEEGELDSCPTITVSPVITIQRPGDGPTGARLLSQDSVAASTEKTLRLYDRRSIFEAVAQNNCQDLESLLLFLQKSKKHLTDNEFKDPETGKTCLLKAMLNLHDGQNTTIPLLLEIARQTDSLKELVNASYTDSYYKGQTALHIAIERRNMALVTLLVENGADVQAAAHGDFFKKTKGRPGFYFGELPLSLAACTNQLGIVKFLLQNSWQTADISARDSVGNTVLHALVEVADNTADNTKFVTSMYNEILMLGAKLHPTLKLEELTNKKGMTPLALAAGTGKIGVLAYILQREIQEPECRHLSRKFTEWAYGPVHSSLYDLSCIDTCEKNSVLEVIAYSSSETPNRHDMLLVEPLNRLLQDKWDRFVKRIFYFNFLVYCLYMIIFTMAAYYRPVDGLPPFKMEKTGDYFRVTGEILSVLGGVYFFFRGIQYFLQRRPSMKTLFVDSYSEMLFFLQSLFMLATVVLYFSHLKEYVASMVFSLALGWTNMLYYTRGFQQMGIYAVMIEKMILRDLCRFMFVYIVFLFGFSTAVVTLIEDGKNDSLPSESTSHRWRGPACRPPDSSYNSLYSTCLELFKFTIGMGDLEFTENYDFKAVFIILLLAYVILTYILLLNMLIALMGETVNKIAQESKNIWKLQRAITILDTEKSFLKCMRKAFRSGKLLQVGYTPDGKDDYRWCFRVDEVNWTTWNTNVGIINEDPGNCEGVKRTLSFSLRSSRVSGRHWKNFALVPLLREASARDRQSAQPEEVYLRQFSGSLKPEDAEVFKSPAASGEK

Compound: 2-(3-Fluoro-4-(methylsulfonamido)phenyl)-N-(2-cyclopentylthio-4-(trifluoromethyl)-benzyl)propanamide [Compound 49]
- hTRPV1 antagonism in words [1, 5]: moderate antagonism

Compound: CC(C(=O)NCc1ccc(C(F)(F)F)cc1N1CCOCC1)c1ccc(NS(C)(=O)=O)c(F)c1 (centres unmarked) [Compound 27, 2-(3-Fluoro-4-methanesulfonylamino-phenyl)-N-(2-morpholin-4-yl-4-trifluoromethyl-benzyl)-propionamide]
- fold less potent than the corresponding piperidine surrogate (10) ([1]; capsaicin antagonism, versus compound 10): ca. 4 fold

Compound: CCCCCCOc1cc(C(F)(F)F)ccc1CNC(=O)C(C)c1ccc(NS(C)(=O)=O)c(F)c1 (centres unmarked) [Compound 31, 2-(3-Fluoro-4-(methylsulfonamido)phenyl)-N-(2-(hexyloxy)-4(trifluoromethyl)benzyl)propanamide]
- Ki [1]: 0.7 to 0.8 nM

Compound: CC(C(=O)NCc1ccc(C(F)(F)F)cc1F)c1ccc(NS(C)(=O)=O)c(F)c1 (centres unmarked) [Compound 50, 2-(3-Fluoro-4-methanesulfonylamino-phenyl)-N-(2-fluoro-4-trlfluoromethyl-benzyl)-propioamide]
- hTRPV1 antagonism in words [1, 5]: weak antagonists

Compound: CC(C(=O)NCc1ccc(C(F)(F)F)cc1SCCCO)c1ccc(NS(C)(=O)=O)c(F)c1 (centres unmarked) [Compound 42, 2-(3-Fluoro-4-(methylsulfonamido)phenyl)-N-(2-((3-hydroxypropyl)thio)-4-(trifluoro-methyl)benzyl)propanamide]
- hTRPV1 antagonism in words [1, 5]: loss of activity

Compound: C[C@H](C(=O)NCc1ccc(C(F)(F)F)cc1SC1CCCCC1)c1ccc(NS(C)(=O)=O)c(F)c1 [Compound 44S]
- Effect on capsaicin-induced hypothermia in words [2]: blocked capsaicin-induced hypothermia
- max antiallodynic efficacy in cold allodynia, MPE [3]: 57 % MPE
- Hyperthermia / body temperature effect of compound alone [4]: without hyperthermia; also recorded: did not show any hyperthermia; also recorded: thermoneutral

Compound: CC(C(=O)NCc1ccc(C(F)(F)F)cc1Cl)c1ccc(NS(C)(=O)=O)c(F)c1 (centres unmarked) [Compound 51, 2-(3-Fluoro-4-methanesulfonylamino-phenyl)-N-(2-chloro-4-trifluoromethyl-benzyl)-propionamide]
- hTRPV1 antagonism in words [1, 5]: good antagonism

Compound: 2-(2-Fluoro-4-(methylsulfonamido)phenyl)-N-(2-(4-(4-fluorobenzyl)piperidin-1-yl)-4-(trifluoromethyl)benzyl)propanamide [Compound 20]
- Ki ([1]; read-out: Ki (CAP), capsaicin 100 nM, FLIPR, hTRPV1 expressed in CHO cells): 0.4 nM

Compound: CC(C(=O)NCc1ccc(C(F)(F)F)cc1[N+](=O)[O-])c1ccc(NS(C)(=O)=O)c(F)c1 (centres unmarked) [Compound 52, 2-(3-Fluoro-4-methanesulfonylamino-phenyl)-N-(2-nitro-4-trifluoromethyl-benzyl)-propionamide]
- hTRPV1 antagonism in words [1, 5]: weak antagonists

Compound: CC(C(=O)NCc1ccc(C(F)(F)F)cc1-c1cccnc1)c1ccc(NS(C)(=O)=O)c(F)c1 (centres unmarked) [Compound 62, 2-(3-Fluoro-4-methanesulfonylamino-phenyl)-N-(2-pyridin-3-yl-4-trifluoromethylbe-nzyl)-propionamide]
- hTRPV1 antagonism in words [1, 5]: weak antagonist

Compound: CC(C(=O)NCc1ccc(C(F)(F)F)cc1SC1CCCC1)c1ccc(NS(C)(=O)=O)c(F)c1 (centres unmarked) [Compound 43, 2-(3-Fluoro-4-(methylsulfonamido)phenyl)-N-(2-cyclopentylthio-4-(trifluoromethyl)-benzyl)propanamide]
- Effect on capsaicin-induced hypothermia in words [2]: blocked capsaicin-induced hypothermia
- Hyperthermia / body temperature effect of compound alone [4]: without hyperthermia; also recorded: did not show any hyperthermia; also recorded: thermoneutral
